This is a sample that favours compounds with a hit; in the whole collection about 4.6% have one here.
UCH37 DUB inh = inhibitors of human deubiquitinating enzyme UCH37 | Q9Y5K5 | purified proteasome/UCH37, Ub-AMC cleavage fluorescence | inhibition, % (test concentration not listed) | hit rate 0.33% among 330,000;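 active = mean inhibition over replicate wells above about 20%, limit read from the data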
Target sequence (Q9Y5K5 whole entry, looked up): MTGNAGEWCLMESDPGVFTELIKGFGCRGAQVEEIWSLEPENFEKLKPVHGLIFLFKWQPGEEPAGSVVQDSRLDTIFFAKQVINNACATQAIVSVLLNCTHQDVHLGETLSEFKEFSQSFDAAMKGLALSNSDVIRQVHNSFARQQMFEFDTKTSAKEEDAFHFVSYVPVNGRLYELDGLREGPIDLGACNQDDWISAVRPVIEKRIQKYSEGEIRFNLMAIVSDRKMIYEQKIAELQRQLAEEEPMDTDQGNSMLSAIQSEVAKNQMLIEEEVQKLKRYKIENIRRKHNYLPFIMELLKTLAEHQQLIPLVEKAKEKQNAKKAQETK
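Reagent: Ub-AMC substrate; assay system: Proteasome-associated human UCH37 deubiquitinase; controls: no-proteasome and no-compound wells; read-out: % inhibition of Ub-AMC cleavage fluorescence; timing: 30 min preincubation with enzyme, 25 min cleavage at room temperature; signal: AMC fluorescence from Ub-AMC cleavage, excitation 355 nm, emission 460 nm; buffer or medium: Tris-HCl pH 7.4 plus ovalbumin, ATP-MgCl2, DTT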
M18AAP inhibitor = blocks P. falciparum M18 aspartyl aminopeptidase. recombinant PfM18AAP, H-Glu-NHMec fluorogenic cleavage. inhibition, % at 7.35 µM. hit rate 1.2% among 290,000;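 active = inhibition above the campaign mean inhibition over all tested compounds plus 3 SD, cut at about 28% in these data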
ALR inh = blocks human ALR sulfhydryl oxidase activity. inhibition, % (concentration not given with the values). P55789. hit rate 3.8% among 290,000. purified ALR, DTT oxidation, H2O2 HRP-luminol luminescence;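 active = mean replicate inhibition above about 79%, with every replicate also reaching it, limit read from the data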
Target sequence (P55789 whole entry, looked up): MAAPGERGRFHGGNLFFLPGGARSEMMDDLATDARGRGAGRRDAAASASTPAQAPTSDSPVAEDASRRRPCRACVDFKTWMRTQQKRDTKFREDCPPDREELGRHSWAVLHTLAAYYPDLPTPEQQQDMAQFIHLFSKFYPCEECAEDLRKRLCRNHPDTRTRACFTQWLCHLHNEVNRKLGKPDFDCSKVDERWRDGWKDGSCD
FAS-TE inh = inhibitors of human fatty acid synthase thioesterase domain; P49327; recombinant FAS-TE, OMFH fluorogenic substrate, fluorescence endpoint; inhibition, % at 15 µM; hit rate 0.67% among 360,000;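 active = compounds whose normalised, plate-corrected inhibition of enzyme fluorescence in the single-dose primary screen is 50% or more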
HDAC3 inh = blocks human histone deacetylase 3. AID 2718. recombinant HDAC3, fluorogenic peptide/trypsin coupled, fluorescence. O15379. hit rate 0.15% among 320,000. inhibition, % at 8.3 µM; in the data active = inhibition above about 26%, passing the limit was not always enough
Rtt109 HAT inh = inhibitors of Candida albicans Rtt109/Vps75 histone acetyltransferase; Q5AAJ8; purified Rtt109/Vps75, ThioGlo CoA-SH fluorescence, 4 h; inhibition, % at 34.9 µM; hit rate 0.16% among 330,000; AID 540336;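 active = inhibition of at least 50% in every replicate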
Each line names hits and unclear results; the compound was inactive in the other large screens; ! = not active in a repeat.

CCc1ccc(-c2nc(CS(=O)CC(=O)NC3CCCCCC3)c(C)o2)cc1 (stereo unspecified)	ALR inh 99.0
COc1ccc(N2CCN(Cc3nc(Cc4cccc(F)c4)no3)C(C)C2)cc1 (stereo unspecified)	ALR inh 98
Cc1ccc(S(=O)(=O)N=CN(C)C)cc1	none (no result: M18AAP inhibitor, ALR inh, FAS-TE inh, HDAC3 inh, Rtt109 HAT inh)
COc1ccc(NC(=O)/C(C#N)=C\c2cc(C)n(-c3ccc(Oc4ccc([N+](=O)[O-])cn4)cc3)c2C)cc1	none
CN1CCc2nc(SCC(=O)Nc3ccc(OC(F)(F)F)cc3)c(C#N)c(-c3cccs3)c2C1	ALR inh 99
Cc1ccc(C)c(NC(=S)Nc2ncccc2C)c1	ALR inh 79.5
COc1cccc(CNC(=O)c2ccc(OCC(=O)N3CCOCC3)c(OC)c2)c1	none (no result: M18AAP inhibitor, HDAC3 inh)
CC(=O)Nc1ccc(NC2CCCCC2NS(=O)(=O)c2ccccc2)cc1 (stereo unspecified)	ALR inh 99
CCOC(=O)c1ccc2[nH]c3c(c2c1)CCCC3O (stereo unspecified)	none
CC(=O)Nc1ccc(S(=O)(=O)NNC(=O)NC23CC4CC(CC(C4)C2)C3)cc1	none
O=C1CC(c2ccccc2)Sc2ccccc2N1 (stereo unspecified)	ALR inh 94
O=C(O)c1ccc2c(c1)C(=O)N(c1ccc(Nc3ccccc3)cc1)C2=O	ALR inh 97.6 (no result: Rtt109 HAT inh)
COC(=O)NN=C(C)c1ccc(OC(F)F)cc1	none (no result: M18AAP inhibitor, ALR inh, FAS-TE inh, HDAC3 inh, Rtt109 HAT inh)
COc1ccc(C(CC(=O)O)NC(=O)Cc2ccccc2)cc1OC (stereo unspecified)	none
COc1cccc(CNc2nc3ccccc3n2CCN2CCCCC2)c1	ALR inh 99
CCNC(=S)N/N=C(\C)c1ccc(N2CCOCC2)cc1	M18AAP inhibitor 29.4 (no result: UCH37 DUB inh, Rtt109 HAT inh)
CC(=O)Nc1cccc(C(=O)NN=Cc2ccc(C)o2)c1	none (no result: M18AAP inhibitor, ALR inh, FAS-TE inh, HDAC3 inh, Rtt109 HAT inh)
COC(=O)c1ccc2[nH]c3c(c2c1)CC(C)CC3 (stereo unspecified)	ALR inh 93
N#Cc1ccccc1S(=O)(=O)N1CCN(C(=O)Cc2coc3cc(O)ccc23)CC1	ALR inh 99 (no result: M18AAP inhibitor)
S=c1[nH]nc(-c2cccs2)n1N=Cc1c(Cl)cccc1Cl	none (no result: M18AAP inhibitor, ALR inh, FAS-TE inh, HDAC3 inh, Rtt109 HAT inh)
CCCn1c(NCc2cc(OC)ccc2OC)nc2ccccc21	ALR inh 89 (no result: Rtt109 HAT inh)
Cc1cc(=O)oc2c(N)c(O)ccc12	ALR inh 97
CC(=O)Nc1ccc(NC(=O)CSc2nc(=O)n(CCCN3CCOCC3)c3c2CCC3)cc1	none (no result: UCH37 DUB inh, M18AAP inhibitor, ALR inh, HDAC3 inh, Rtt109 HAT inh)
CCOc1ccc(-c2nc(CSCC(=O)NC3CCN(Cc4ccccc4)CC3)c(C)o2)cc1	none (no result: UCH37 DUB inh, M18AAP inhibitor, ALR inh, HDAC3 inh, Rtt109 HAT inh)
O=C(c1cccc(Cl)c1)C1CCCN(C(=O)c2ccoc2)C1 (stereo unspecified)	none
Cc1cccc(NC(=S)NNC(=O)c2csc(C)c2)c1	ALR inh 85
C=CCOc1ccc(/C=C2\C(=N)N3N=C(S(=O)(=O)CC)SC3=NC2=O)cc1OC	UCH37 DUB inh 21
CN(C)CCOC(=O)C1(c2ccccc2)CCOCC1	UCH37 DUB inh 20.3!
CCN(CC)c1cccc(OCC(=O)N2c3ccccc3CC2C)c1 (stereo unspecified)	ALR inh 98 (no result: M18AAP inhibitor)
Cc1noc(NS(=O)(=O)c2ccc(NC(=O)CSc3nc4c(cc3C#N)CCCC4)cc2)c1C	ALR inh 95.2
COc1ccccc1C=NN(C(C)=O)c1nc(-c2ccc(F)cc2)cs1	none (no result: M18AAP inhibitor, ALR inh, FAS-TE inh, HDAC3 inh, Rtt109 HAT inh)
N#CC(C(=O)N1CCOCC1)=c1sc(=Cc2ccccn2)c(=O)n1-c1ccccc1	none (no result: M18AAP inhibitor, ALR inh, FAS-TE inh, HDAC3 inh, Rtt109 HAT inh)
COc1ccc(-c2nc(CS(=O)CC(=O)NCCN3CCCCC3C)c(C)o2)cc1OC (stereo unspecified)	ALR inh 100
COc1cc([N+](=O)[O-])cc(C=NNC(=O)Cn2nccc2C)c1O	none (no result: M18AAP inhibitor, ALR inh, FAS-TE inh, HDAC3 inh, Rtt109 HAT inh)
Cc1c(Cc2ccccc2)sc(N=Cc2c(O)ccc3ccccc23)c1C(N)=O	none (no result: M18AAP inhibitor, ALR inh, FAS-TE inh, HDAC3 inh, Rtt109 HAT inh)
CC1CC(=O)c2c(cc3c(-c4c(O)cc(O)c5c(O)c6c(cc45)OC(C)CC6=O)c(O)cc(O)c3c2O)O1 (stereo unspecified)	UCH37 DUB inh 22
S=c1[nH]nc(-c2ccc(Cl)cc2Cl)n1-c1ccccc1	none
COCCNC(=S)N/N=C(\C)c1ccc(O)cc1	ALR inh 98.9 (no result: UCH37 DUB inh)
O=C(c1ccco1)N(CCC(c1ccccc1)c1ccco1)Cc1ccco1 (stereo unspecified)	none
O=C(CSc1nc(O)c(C2CCCCC2)c(=O)[nH]1)N1CCOCC1	none

Source: PubChem (several laboratories)
